Assay type in all cases: functional
One experiment has as its system UO-31. Briefly: Antiproliferative activity against human UO31 cells assessed as growth inhibition after 48 hrs by sulforhodamine B assay. As to conditions: UO-31, 48 h. An outline of the steps:
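NCI-60 five-dose follow-up, run only when the one-dose screen indicated activity. Doses 100 μM down to 0.01 μM in log steps (0.01, 0.1, 1, 10, 100 μM). 48 h incubation with sulforhodamine B read-out. A time-zero cell control allowed calculation of GI50 from % growth vs concentration dose–response curves.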
Background: In SRB staining, fixed cells bind dye roughly in proportion to their protein.

The next experiment deals with HCT-15. The experiment can be described thus: Antiproliferative activity against human HCT15 cells assessed as growth inhibition after 48 hrs by sulforhodamine B assay. Particulars: HCT-15, 48 h.
Experiment [1] relates to CCRF-CEM. Briefly: Antiproliferative activity against human CCRF-CEM cells assessed as cell growth at 10 uM after 48 hrs by sulforhodamine B assay relative to control. As to conditions: pooled result: one value given for 60 cell lines, strains, targets or settings, read-out: Activity. An outline of the steps:
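NCI-60 one-dose screen: cells exposed to test compound at a single 10 μM concentration, viability after 48 h read by sulforhodamine B staining; value is growth percent versus negative control, with a time-zero cell control used to determine total cell growth.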

Experiment [2] concerns CCRF-CEM. Briefly: Antiproliferative activity against human CCRF-CEM cells assessed as growth inhibition after 48 hrs by sulforhodamine B assay. Particulars: pooled result: one value given for 58 cell lines, strains, targets or settings.
The subject of another experiment is COLO 205. Briefly: Induction of cell cycle arrest in human COLO205 cells assessed as increase in accumulation of cells at G2/M phase at 2 uM after 24 hrs by PI/RNase staining based flow cytometry (reference value: 18.6%). An outline of the steps:
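Positive-control arm of the COLO 205 cell-cycle assay: nocodazole 2 μM for 24 h. Culture conditions as above (RPMI, 10% FBS, 37 °C, 5% CO2). Ethanol-fixed cells stained with PI/RNase 40 min at 37 °C and analysed by imaging cytometry for phase distribution. Three independent experiments.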
A general note: A flow cytometer gives signals particle by particle.

The source made the active and inactive calls. The rule behind the calls is not given here.

Turning to `COC(=O)[C@]12CC[C@@H](C)[C@H](C)[C@H]1C1=CC[C@@H]3[C@@]4(C)C=C(O)C(=O)C(C)=C4CC[C@@]3(C)[C@]1(C)CC2`, the GI50 in the experiment on UO-31, in the experiment on HCT-15 and with CCRF-CEM [2] was 12 µM throughout. The growth at 10 µM in the experiment on CCRF-CEM [1] turned out to be 31.7%.
As to `COC(=O)Nc1nc2cc(C(=O)c3cccs3)ccc2[nH]1`, the outcome with COLO 205 was Active.
Turning to `C[C@H]1[C@H](C)CC[C@]2(C(=O)O)CC[C@]3(C)C(=CC[C@@H]4[C@@]5(C)C[C@@H](O)[C@H](O)[C@@](C)(CO)[C@@H]5[C@H](O)C[C@]43C)[C@H]12` [MADECASSIC ACID], the growth at 10 µM with CCRF-CEM [1] came out at 99.2%.
As for `COC(=O)[C@]12CC[C@@H](C)[C@H](C)[C@H]1C1=CC(=O)[C@@H]3[C@@]4(C)C[C@@H](O)[C@H](O)[C@@]5(C)COC(=C45)C[C@@]3(C)[C@]1(C)CC2`, the growth at 10 µM with CCRF-CEM [1] amounted to 51.5%.
Consider `COC(=O)[C@]12CC[C@@H](C)[C@H](C)[C@H]1C1=CC[C@@H]3[C@@]4(C)CC(=O)[C@H](O)[C@@]5(C)COC(=C45)C[C@@]3(C)[C@]1(C)CC2`, for which the GI50 in the experiment with UO-31, in the experiment on HCT-15 and with CCRF-CEM [2] was 18.2 µM in each case. Besides, the growth at 10 µM with CCRF-CEM [1] was -62.9%.
Regarding `COC(=O)[C@]12CC[C@@H](C)[C@H](C)[C@H]1C1=CC[C@@H]3[C@@]4(C)C[C@@H](O)[C@H](O)[C@@]5(C)COC(=C45)C[C@@]3(C)[C@]1(C)CC2`, the growth at 10 µM in the experiment with CCRF-CEM [1] stood at 85.8%.
Take `COC(=O)[C@]12CC[C@@H](C)[C@H](C)[C@H]1C1=CC[C@@H]3[C@@]4(C)CC(=O)[C@H](O)[C@@](C)(CO)[C@@H]4C(=O)C[C@@]3(C)[C@]1(C)CC2`: the GI50 in the experiment with UO-31, in the experiment with HCT-15 and in the experiment with CCRF-CEM [2] was 10 µM in each case. In the experiment on CCRF-CEM [1], the growth at 10 µM is -22.4%.
Regarding `COC(=O)[C@]12CC[C@@H](C)[C@H](C)[C@H]1C1=CC[C@@H]3[C@@]4(C)C[C@@H](OC(C)=O)[C@H](OC(C)=O)[C@@](C)(COC(C)=O)[C@@H]4[C@H](O)C[C@@]3(C)[C@]1(C)CC2`, the GI50 in the experiment on UO-31, with HCT-15 and with CCRF-CEM [2] was 1.7 µM in each case. Further, in the experiment with CCRF-CEM [1], the growth at 10 µM stood at 8%.
Take `COC(=O)[C@]12CC[C@@H](C)[C@H](C)[C@H]1C1=CC[C@@H]3[C@@]4(C)C[C@@H](OC(=O)/C=C/c5ccccc5)[C@H](O)[C@@](C)(CO)[C@@H]4[C@H](O)C[C@@]3(C)[C@]1(C)CC2`: the GI50 in the experiment on UO-31, with HCT-15 and with CCRF-CEM [2] was 2.4 µM each time. Further, the growth at 10 µM in the experiment with CCRF-CEM [1] was -4.8%.
Take `COC(=O)[C@]12CC[C@@H](C)[C@H](C)[C@H]1C1=CC(=O)[C@@H]3[C@@]4(C)C[C@@H](OC(C)=O)[C@H](OC(C)=O)[C@@](C)(COC(C)=O)[C@@H]4C(=O)C[C@@]3(C)[C@]1(C)CC2`: the growth at 10 µM with CCRF-CEM [1] is 45.8%.
In the case of `COC(=O)[C@]12CC[C@@H](C)[C@H](C)[C@H]1C1=CC[C@@H]3[C@@]4(C)C=C(O)C(=O)[C@@]5(C)COC(=C54)C[C@@]3(C)[C@]1(C)CC2`, the GI50 with UO-31, with HCT-15 and in the experiment on CCRF-CEM [2] was 8.9 µM in each case. For the same compound, in the experiment on CCRF-CEM [1], the growth at 10 µM was -58.9%.
With `COC(=O)[C@]12CC[C@@H](C)[C@H](C)[C@H]1C1=CC[C@@H]3[C@@]4(C)C[C@@H](OC(C)=O)[C@H](O)[C@@](C)(CO)[C@@H]4[C@H](O)C[C@@]3(C)[C@]1(C)CC2`, the concentration for 50% growth inhibition (GI50) in the experiment on UO-31, in the experiment on HCT-15 and with CCRF-CEM [2] was 11 µM each time. Moreover, the growth at 10 µM in the experiment on CCRF-CEM [1] was -79.2%.
Turning to `COC(=O)[C@]12CC[C@@H](C)[C@H](C)[C@H]1C1=CC[C@@H]3[C@@]4(C)C=C(O)C(=O)C(C)=C4C(=O)C[C@@]3(C)[C@]1(C)CC2`, the growth at 10 µM with CCRF-CEM [1] came to 67.8%.
In the case of `COC(=O)[C@]12CC[C@@H](C)[C@H](C)[C@H]1C1=CC[C@@H]3[C@@](C)(CC#N)C4=C(C[C@@]3(C)[C@]1(C)CC2)OC[C@]4(C)C=O`, the GI50 with UO-31, in the experiment with HCT-15 and in the experiment on CCRF-CEM [2] was 4.9 µM in each case. For the same compound, the growth at 10 µM in the experiment with CCRF-CEM [1] is -18.1%.
For the compound `COC(=O)[C@]12CC[C@@H](C)[C@H](C)[C@H]1C1=CC[C@@H]3[C@@]4(C)C[C@@H](O)[C@H](O)[C@@](C)(CO)C4=CC[C@@]3(C)[C@]1(C)CC2`, the GI50 in the experiment with UO-31, in the experiment on HCT-15 and with CCRF-CEM [2] was 17 µM in each case. Also, the growth at 10 µM with CCRF-CEM [1] is -55.4%.
Turning to `COC(=O)[C@]12CC[C@@H](C)[C@H](C)[C@H]1C1=CC[C@@H]3[C@@]4(C)C/C(=N\O)[C@H](O)[C@@]5(C)COC(=C45)C[C@@]3(C)[C@]1(C)CC2`, the GI50 in the experiment on UO-31, with HCT-15 and with CCRF-CEM [2] was 6.6 µM in each case. In addition, the growth at 10 µM with CCRF-CEM [1] is -76.9%.
Consider `COC(=O)[C@]12CC[C@@H](C)[C@H](C)[C@H]1C1=CC[C@@H]3[C@@]4(C)CC(=O)[C@H](OC(=O)/C=C/c5ccccc5)[C@@]5(C)COC(=C45)C[C@@]3(C)[C@]1(C)CC2`, for which, in the experiment with CCRF-CEM [1], the growth at 10 µM amounted to 78.2%.
With `COC(=O)[C@]12CC[C@@H](C)[C@H](C)[C@H]1C1=CC[C@@H]3[C@@]4(C)C[C@@H](O)[C@H](O)[C@@](C)(CO)[C@@H]4[C@H](O)C[C@@]3(C)[C@]1(C)CC2`, the GI50 in the experiment on UO-31, in the experiment on HCT-15 and in the experiment on CCRF-CEM [2] was 12.9 µM throughout. Further, the growth at 10 µM with CCRF-CEM [1] was -54.1%.
Take `COC(=O)[C@]12CC[C@@H](C)[C@H](C)[C@H]1C1=CC[C@@H]3[C@@]4(C)C[C@@H](OC(=O)c5ccco5)[C@H](O)[C@@](C)(CO)[C@@H]4[C@H](O)C[C@@]3(C)[C@]1(C)CC2`: the GI50 in the experiment on UO-31, with HCT-15 and with CCRF-CEM [2] was 2.3 µM throughout. The growth at 10 µM in the experiment on CCRF-CEM [1] was -83%.

The values are drawn from ChEMBL document CHEMBL4334460, “Madecassic Acid Derivatives as Potential Anticancer Agents: Synthesis and Cytotoxic Evaluation” (2019).
